Data set [1] is described as follows: folding enthalpy; higher = less favourable; fluorescence melt of hairpins on a sequencing array, two-state fit. To be noted: sodium 0.088 M. The method, boiled down:
(§1)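 To match UV melts, fitted temperatures were raised by 9.35 °C. These fits were bootstrapped two-state models that gave melting temperature and folding enthalpy, combined by inverse variance over four replicates. The input was normalised Cy3 fluorescence of library hairpins with annealed Cy3 and quencher oligos on a sequenced MiSeq flow cell, imaged in 50 mM Na-HEPES pH 8.0, 25 mM NaCl in 2.5 °C steps up to 60 °C.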

A short description of data set [2]: melting temperature; fluorescence melt of hairpins on a sequencing array, two-state fit, raised by 9.35 °C to match UV melts. To be noted: sodium 0.088 M. The method, boiled down:
as §1

For GGGCAGCGAAAGCTACCC (((.(((....))).))), in data set [1], the folding enthalpy was -31.2 kcal/mol. For the same sequence, in data set [2], the Tm was 57.1 °C.
Turning to GCCCCCGAAAGGGATGGC ((((((....)))..))), the folding enthalpy in data set [1] was -24.1 kcal/mol. For the same sequence, the Tm in data set [2] was determined as 52.1 °C.
For GGCTTCGAAAGAAAGGCC ((((((....)))..))), in data set [1], the folding enthalpy was -26 kcal/mol. For the same sequence, in data set [2], the Tm came out at 43.4 °C.
On to GATCTTGGTTAAGATC ((((((....)))))), for which the folding enthalpy in data set [1] was -30.5 kcal/mol. In addition, in data set [2], the Tm stood at 43.7 °C.
With GGTAAGGGAAACTTTACC (((((.(....).))))), the folding enthalpy in data set [1] is -21.3 kcal/mol. Further, the Tm in data set [2] was 36.4 °C.
In the case of GGGAATGGAAACACTCCC ((((.((....)).)))), the folding enthalpy in data set [1] is -29.3 kcal/mol. Also, the Tm in data set [2] was determined as 36.9 °C.
As for GCGTGGGGAAACCCGTGC ((..(((....)))..)), the folding enthalpy in data set [1] is -26.1 kcal/mol. The Tm in data set [2] was 46.2 °C.
Take GGTTATCCGAAAGGAACC (((..(((....)))))): in data set [1], the folding enthalpy was -15.2 kcal/mol. The Tm in data set [2] was 30.2 °C.
For GTGGCAGGAAACTACCAC ((((.((....)).)))) the same measures were -34.2 kcal/mol and 44.6 °C.
As for GCTTCTCGAAAGAGGAGC (((.(((....))).))), the folding enthalpy in data set [1] is -36.1 kcal/mol. In addition, in data set [2], the Tm amounted to 56.1 °C.
The corresponding values for GATCCGTGACGGATC ((((((...)))))) are -38.3 kcal/mol and 59.9 °C.
Turning to CGCCAGCGGAAACGCGCG (((..(((....)))))), in data set [1], the folding enthalpy is -23.4 kcal/mol. In addition, the Tm in data set [2] worked out at 50.6 °C.
For GATCAGAAAACTGATC ((((((....)))))) the same measures were -29.2 kcal/mol and 43.6 °C.
The corresponding values for GGCCCCCGAAAGGGAGCC (((.(((....))).))) are -27.1 kcal/mol and 66.8 °C.
For GCTCACGAAAGTGACAGC ((((((....)))..))) the same measures were -14.8 kcal/mol and 43.2 °C.
As to GGGACGGGAAACCATCCC ((((.((....)).)))), the folding enthalpy in data set [1] was -31.6 kcal/mol. The Tm in data set [2] worked out at 44.7 °C.
For GATCTTGGGAAAGATC ((((((....)))))) the same measures were -33.3 kcal/mol and 49.1 °C.
The corresponding values for GCCGACCCGAAAGGGGGC (((..(((....)))))) are -18.4 kcal/mol and 55.7 °C.
For the sequence GATCCATAAGTGGATC ((((((....)))))), the folding enthalpy in data set [1] was -39.2 kcal/mol. Also, in data set [2], the Tm amounted to 51.9 °C.
For GCGCTCGAAAGAGGACGC ((((((....)))..))) the same measures were -23.7 kcal/mol and 50 °C.
For the sequence GGCACCGAAAGGTGCGCC ((((((....)))..))), the folding enthalpy in data set [1] was -6.18 kcal/mol. In addition, the Tm in data set [2] worked out at 66.1 °C.
For GCTTAAGGAAACCTAAGC (((((.(....).))))) the same measures were -22.8 kcal/mol and 35.7 °C.
For GATCTGTTTGCAGATC ((((((....)))))) the same measures were -40.6 kcal/mol and 54.8 °C.
On to GCATTTGGAAACAAATGC (((((((....))))))), for which the folding enthalpy in data set [1] is -46.7 kcal/mol. Moreover, in data set [2], the Tm came to 60 °C.
Turning to GCAATGCGAAAGCGATGC (((..((....))..))), the folding enthalpy in data set [1] was -20.6 kcal/mol. For the same sequence, the Tm in data set [2] came to 53 °C.
The corresponding values for GCGAGTCTCGC ((((...)))) are -19.8 kcal/mol and 50.1 °C.
The corresponding values for GATCCGCGATCGGATC ((((((....)))))) are -28.8 kcal/mol and 57.4 °C.
The corresponding values for GGATTTGAAAAAATCC ((((((....)))))) are -34.7 kcal/mol and 49.6 °C.
Take GGTAACCGAAAGGTGACC (((.(((....))).))): in data set [1], the folding enthalpy is -36.3 kcal/mol. The Tm in data set [2] was found to be 55.4 °C.
For GTGTAGAAATACAC (((((....))))) the same measures were -21.8 kcal/mol and 41.6 °C.
The corresponding values for GCCCGGCGAAAGCTGCGC ((.(.((....)).).)) are -17.6 kcal/mol and 44.2 °C.
For GAGAACGGAAACGTCCTC (((.(((....))).))) the same measures were -24.5 kcal/mol and 40.2 °C.
Take GCTTCGCGAAAGCCTAGC (((..((....))..))): the folding enthalpy in data set [1] was -14.7 kcal/mol. The Tm in data set [2] stood at 37.4 °C.
Consider GCCTTGGGAAACTGAGGC ((((..(....)..)))), for which the folding enthalpy in data set [1] was -29.9 kcal/mol. The Tm in data set [2] amounted to 45.1 °C.
Consider GTCACCGGAAACGGCGAC (((.(((....))).))), for which the folding enthalpy in data set [1] is -40.6 kcal/mol. For the same sequence, the Tm in data set [2] stood at 54.5 °C.
As for GATCCCCGTGGGATC ((((((...)))))), the folding enthalpy in data set [1] was -27.8 kcal/mol. Moreover, the Tm in data set [2] came to 65.2 °C.
For GCGCATGGAAACATACGC (((.(((....))).))) the same measures were -40.6 kcal/mol and 49.5 °C.
Consider CGGGTGCGGAAACGCCCG (((..(((....)))))), for which the folding enthalpy in data set [1] was -23.4 kcal/mol. In data set [2], the Tm came out at 55.7 °C.
Consider GAGCCCGGAAACGGACTC (((.(((....))).))), for which the folding enthalpy in data set [1] was -33.1 kcal/mol. In data set [2], the Tm worked out at 52.4 °C.
With GCGAAACTCGC ((((...)))), the folding enthalpy in data set [1] is -18.9 kcal/mol. Also, the Tm in data set [2] was 47.4 °C.
GACCCCCGAAAGGGCGTC (((.(((....))).))): the folding enthalpy in data set [1] was -25.1 kcal/mol. The Tm in data set [2] was found to be 55.4 °C.
For GGGTCCGGAAACGAACCC ((((.((....)).)))) the same measures were -31.9 kcal/mol and 49 °C.
For GTATACGAAAGTAATAC ((((((....))).))), the folding enthalpy in data set [1] was -19.2 kcal/mol. Also, in data set [2], the Tm was found to be 35.5 °C.
GTGTCTGCGAAAGCACAC (((..(((....)))))): the folding enthalpy in data set [1] is -14.6 kcal/mol. Also, the Tm in data set [2] stood at 43.8 °C.
For GGGATGGGAAACTGTCCC ((((..(....)..)))) the same measures were -31.3 kcal/mol and 43.5 °C.
For GTCTAGCGAAAGCTTGAC (((.(((....))).))) the same measures were -28.7 kcal/mol and 54.2 °C.
As to GTATTGTCGAAAGACTAC (((..(((....)))))), the folding enthalpy in data set [1] was -11.4 kcal/mol. Further, the Tm in data set [2] amounted to 28.5 °C.
For GACGCGGGAAACCGCACC (..((((....))))..), the folding enthalpy in data set [1] was -8.05 kcal/mol. In data set [2], the Tm was 32.2 °C.
The corresponding values for GCGACGCGAAAGCCCCGC (((..((....))..))) are -15.2 kcal/mol and 44.4 °C.
The corresponding values for GCCCGACCGAAAGGTGGC (((..(((....)))))) are -17.1 kcal/mol and 51 °C.
Consider GACTGCGAAAGCATGGTC ((((((....)))..))), for which the folding enthalpy in data set [1] is -14.9 kcal/mol. Also, in data set [2], the Tm came out at 42.7 °C.
GATCGGTCTGCCGATC ((((((....)))))): the folding enthalpy in data set [1] was -41.8 kcal/mol. Further, the Tm in data set [2] stood at 62.1 °C.
For GACCCAGGAAACTGAGTC (((.(((....))).))) the same measures were -30 kcal/mol and 37.9 °C.
For GAGACCCGAAAGGGACTC (((.(((....))).))) the same measures were -32.4 kcal/mol and 57.6 °C.
For GCACTTGAAAAAGTGC ((((((....)))))) the same measures were -41.2 kcal/mol and 61.2 °C.
Consider GACTAAACGAAAGTTGTC (((..(((....)))))), for which the folding enthalpy in data set [1] was -19.6 kcal/mol. In data set [2], the Tm came out at 34.9 °C.
The corresponding values for GGGACAGGAAACCGTCCC (((((.(....).))))) are -36.2 kcal/mol and 52.8 °C.
For GATGTCCGAAAGGAGATC (((.(((....))).))) the same measures were -28.9 kcal/mol and 50.3 °C.
On to CTACCGAAAGGTAG (((((....))))), for which, in data set [1], the folding enthalpy was -23.2 kcal/mol. Moreover, in data set [2], the Tm came out at 57.9 °C.
The corresponding values for GGACCAGAAATGGTCC ((((((....)))))) are -43.7 kcal/mol and 63.7 °C.
For the sequence GATCCGAGGCCGGATC ((((((....)))))), in data set [1], the folding enthalpy is -45.5 kcal/mol. The Tm in data set [2] came out at 56.4 °C.
On to GTGGACCGAAAGGTGCAC (((.(((....))).))), for which the folding enthalpy in data set [1] is -24.7 kcal/mol. Further, the Tm in data set [2] amounted to 67.3 °C.
Turning to GCGGCGCGAAAGCTACGC (((..((....))..))), in data set [1], the folding enthalpy was -28.9 kcal/mol. In addition, the Tm in data set [2] turned out to be 61.8 °C.
For GATCGGTCCGCCGATC ((((((....)))))), the folding enthalpy in data set [1] is -42.5 kcal/mol. The Tm in data set [2] was found to be 60.1 °C.
In the case of GGAACTGGAAACAATTCC ((((.((....)).)))), the folding enthalpy in data set [1] was -13.1 kcal/mol. The Tm in data set [2] amounted to 28.4 °C.
For GATCACTGGCGTGATC ((((((....)))))) the same measures were -41.4 kcal/mol and 55.2 °C.
In the case of GCTTAGCGAAAGCGAAGC ((((.((....)).)))), the folding enthalpy in data set [1] is -22.4 kcal/mol. Moreover, the Tm in data set [2] was found to be 60.8 °C.
The corresponding values for GGAGACGAAAGTCCCTCC ((((((....)))..))) are -16.3 kcal/mol and 49.8 °C.
For GATCCCCTAGGGATC ((((((...)))))) the same measures were -38.4 kcal/mol and 64.4 °C.
For GACCTGCCGAAAGGCGTC (((..(((....)))))) the same measures were -9.15 kcal/mol and 29.3 °C.
For the sequence GATCAGTGTGCTGATC ((((((....)))))), the folding enthalpy in data set [1] is -52.8 kcal/mol. The Tm in data set [2] was found to be 56.6 °C.
The corresponding values for GCTTCGCGAAAGCCACGC ((.(.((....)).).)) are -8.03 kcal/mol and 27.8 °C.
For GCCTCGCGAAAGCGCCGC ((..(((....)))..)) the same measures were -14.3 kcal/mol and 36.1 °C.
For GATCTAACTCTAGATC ((((((....)))))) the same measures were -21.1 kcal/mol and 39.6 °C.
